Measured values: ChEMBL document CHEMBL5058577, “EUbOPEN Chemogenomics Library 2 (Multiplex)” (2022)

System: Fibroblast
Assay: Multiplex assay against human fibroblast
Type: toxicity, cell-based
Summary of the method: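 Four dyes were applied at seeding to live cells: Hoechst33342, BioTracker Green Microtubule Cytoskeleton Dye, MitoTracker Red and Annexin V Alexa Fluor 680. Imaging after compound addition used a CQ1 microscope at 37°C and 5% CO2. CellPathfinder machine-learning gating then sorted cells into Hoechst high-intensity objects or normal cells, normal cells into healthy, pyknosed or fragmented nuclei, and pyknosed cells into mitotic or apoptotic, with tubulin, mitochondrial-mass and membrane-permeability phenotypes given as per cents of healthy-nucleus cells.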

[1] = 12 h, 1 µM, compound concentration 1 uM, replicate 1
[2] = 12 h, 1 µM, compound concentration 1 uM, replicate 2
[3] = 12 h, 10 µM, compound concentration 10 uM, replicate 1
[4] = 12 h, 10 µM, compound concentration 10 uM, replicate 2
[5] = 24 h, 1 µM, compound concentration 1 uM, replicate 1
[6] = 24 h, 1 µM, compound concentration 1 uM, replicate 2
[7] = 24 h, 10 µM, compound concentration 10 uM, replicate 1
[8] = 24 h, 10 µM, compound concentration 10 uM, replicate 2
[9] = 48 h, 1 µM, compound concentration 1 uM, replicate 1
[10] = 48 h, 1 µM, compound concentration 1 uM, replicate 2
[11] = 48 h, 10 µM, compound concentration 10 uM, replicate 1
[12] = 48 h, 10 µM, compound concentration 10 uM, replicate 2

SMILES: CCC(=O)OCC(=O)[C@@]1(OC(=O)CC)[C@@H](C)C[C@H]2[C@@H]3CCC4=CC(=O)C=C[C@]4(C)[C@@]3(Cl)[C@@H](O)C[C@@]21C [BECLOMETHASONE DIPROPIONATE]
- Population Apoptotic (%) [1]: 38%
- Population Fragmented Nuclei (%) [1]: 13%
- Population Healthy Nuclei (%) [1]: 73%
- Population Hoechst High Intensity Objects (%) [1]: 3%
- Population Membrane Permeable-Phenotype (%) [1]: 1%
- Population Mitochondria Different-Phenotype (%) [1]: 2%
- Population Mitotic Cells (%) [1]: 61%
- Population Normal (%) [1]: 96%
- Population Pyknosed Nuclei (%) [1]: 13%
- Population Tubulin-Different-Phenotype (%) [1]: 47%
- Total Cell Count [1]: 135
- Population Apoptotic (%) [2]: 42%
- Population Fragmented Nuclei (%) [2]: 30%
- Population Healthy Nuclei (%) [2]: 40%
- Population Membrane Permeable-Phenotype (%) [2]: 5%
- Population Mitochondria Different-Phenotype (%) [2]: 10%
- Population Mitotic Cells (%) [2]: 57%
- Population Pyknosed Nuclei (%) [2]: 30%
- Population Tubulin-Different-Phenotype (%) [2]: 63%
- Total Cell Count [2]: 155
- Population Apoptotic (%) [3]: 40%
- Population Fragmented Nuclei (%) [3]: 9%
- Population Healthy Nuclei (%) [3]: 69%
- Population Hoechst High Intensity Objects (%) [3]: 8%
- Population Membrane Permeable-Phenotype (%) [3]: 1%
- Population Mitochondria Different-Phenotype (%) [3]: 17%
- Population Mitotic Cells (%) [3]: 60%
- Population Normal (%) [3]: 91%
- Population Pyknosed Nuclei (%) [3]: 20%
- Population Tubulin-Different-Phenotype (%) [3]: 87%
- Total Cell Count [3]: 157
- Population Fragmented Nuclei (%) [4]: 32%
- Population Healthy Nuclei (%) [4]: 42%
- Population Hoechst High Intensity Objects (%) [4]: 5%
- Population Membrane Permeable-Phenotype (%) [4]: 15%
- Population Mitochondria Different-Phenotype (%) [4]: 20%
- Population Mitotic Cells (%) [4]: 59%
- Population Normal (%) [4]: 94%
- Population Pyknosed Nuclei (%) [4]: 24%
- Population Tubulin-Different-Phenotype (%) [4]: 94%
- Total Cell Count [4]: 96
- Population Apoptotic (%) [5]: 50%
- Population Fragmented Nuclei (%) [5]: 16%
- Population Healthy Nuclei (%) [5]: 65%
- Population Hoechst High Intensity Objects (%) [5]: 1%
- Population Membrane Permeable-Phenotype (%) [5]: 3%
- Population Mitochondria Different-Phenotype (%) [5]: 2%
- Population Mitotic Cells (%) [5]: 50%
- Population Normal (%) [5]: 98%
- Population Pyknosed Nuclei (%) [5]: 18%
- Population Tubulin-Different-Phenotype (%) [5]: 34%
- Total Cell Count [5]: 134
- Population Apoptotic (%) [6]: 47%
- Population Fragmented Nuclei (%) [6]: 30%
- Population Healthy Nuclei (%) [6]: 45%
- Population Hoechst High Intensity Objects (%) [6]: 6%
- Population Membrane Permeable-Phenotype (%) [6]: 7%
- Population Mitochondria Different-Phenotype (%) [6]: 7%
- Population Mitotic Cells (%) [6]: 52%
- Population Normal (%) [6]: 93%
- Population Pyknosed Nuclei (%) [6]: 24%
- Population Tubulin-Different-Phenotype (%) [6]: 60%
- Total Cell Count [6]: 150
- Population Apoptotic (%) [7]: 40%
- Population Fragmented Nuclei (%) [7]: 13%
- Population Healthy Nuclei (%) [7]: 66%
- Population Hoechst High Intensity Objects (%) [7]: 6%
- Population Membrane Permeable-Phenotype (%) [7]: 1%
- Population Mitochondria Different-Phenotype (%) [7]: 30%
- Population Mitotic Cells (%) [7]: 59%
- Population Normal (%) [7]: 93%
- Population Pyknosed Nuclei (%) [7]: 19%
- Population Tubulin-Different-Phenotype (%) [7]: 86%
- Total Cell Count [7]: 148
- Population Apoptotic (%) [8]: 19%
- Population Fragmented Nuclei (%) [8]: 38%
- Population Healthy Nuclei (%) [8]: 40%
- Population Membrane Permeable-Phenotype (%) [8]: 15%
- Population Mitochondria Different-Phenotype (%) [8]: 12%
- Population Mitotic Cells (%) [8]: 80%
- Population Pyknosed Nuclei (%) [8]: 21%
- Population Tubulin-Different-Phenotype (%) [8]: 79%
- Total Cell Count [8]: 104
- Population Apoptotic (%) [9]: 28%
- Population Fragmented Nuclei (%) [9]: 13%
- Population Healthy Nuclei (%) [9]: 56%
- Population Hoechst High Intensity Objects (%) [9]: 3%
- Population Membrane Permeable-Phenotype (%) [9]: 1%
- Population Mitochondria Different-Phenotype (%) [9]: 15%
- Population Mitotic Cells (%) [9]: 71%
- Population Normal (%) [9]: 96%
- Population Pyknosed Nuclei (%) [9]: 30%
- Population Tubulin-Different-Phenotype (%) [9]: 61%
- Total Cell Count [9]: 132
- Population Apoptotic (%) [10]: 52%
- Population Fragmented Nuclei (%) [10]: 31%
- Population Healthy Nuclei (%) [10]: 41%
- Population Hoechst High Intensity Objects (%) [10]: 7%
- Population Membrane Permeable-Phenotype (%) [10]: 5%
- Population Mitochondria Different-Phenotype (%) [10]: 9%
- Population Mitotic Cells (%) [10]: 47%
- Population Normal (%) [10]: 92%
- Population Pyknosed Nuclei (%) [10]: 27%
- Population Tubulin-Different-Phenotype (%) [10]: 54%
- Total Cell Count [10]: 143
- Population Apoptotic (%) [11]: 67%
- Population Fragmented Nuclei (%) [11]: 21%
- Population Healthy Nuclei (%) [11]: 54%
- Population Hoechst High Intensity Objects (%) [11]: 6%
- Population Membrane Permeable-Phenotype (%) [11]: 0%
- Population Mitochondria Different-Phenotype (%) [11]: 47%
- Population Mitotic Cells (%) [11]: 32%
- Population Normal (%) [11]: 93%
- Population Pyknosed Nuclei (%) [11]: 24%
- Population Tubulin-Different-Phenotype (%) [11]: 76%
- Total Cell Count [11]: 162
- Population Apoptotic (%) [12]: 37%
- Population Fragmented Nuclei (%) [12]: 33%
- Population Healthy Nuclei (%) [12]: 33%
- Population Hoechst High Intensity Objects (%) [12]: 3%
- Population Membrane Permeable-Phenotype (%) [12]: 18%
- Population Mitochondria Different-Phenotype (%) [12]: 15%
- Population Mitotic Cells (%) [12]: 62%
- Population Normal (%) [12]: 96%
- Population Pyknosed Nuclei (%) [12]: 33%
- Population Tubulin-Different-Phenotype (%) [12]: 84%
- Total Cell Count [12]: 99
